Reference: ChEMBL document CHEMBL1138754, “Synthesis of taxoids with improved cytotoxicity and solubility for use in tumor-specific delivery” (J Med Chem, 2004)
In brackets after ≈: the same amount, converted by molar mass.

Columns and labels:
MCF7 [1] = experiment: In vitro inhibitory concentration that inhibits 50% of the growth of MCF-7 human breast cell carcinoma cell line after 72 hr of drug exposure.; format: functional, cell-based; settings: MCF7, 72 h
A549 [2] = experiment: In vitro inhibitory concentration that inhibits 50% of the growth of A549 non small cell lung carcinoma cell line after 72 hr of drug exposure.; format: functional, cell-based; settings: Homo sapiens, A549, 72 h
[3] = Solubility in 10% Ethanol (expressed as mean of 3 determinations); format: physicochemical; settings: read-out: S
Procedure, shortened: (§1)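 200 μg of taxane was dissolved in 50 µL of organic solvent (DMA, DMSO or ethanol), then diluted to 500 µL (10% organic) with conjugation buffer: 0.1 M potassium phosphate, 1 mM EDTA, pH 6.5. The mixture was vortexed and centrifuged, and the taxane concentration in the supernatant was measured spectrophotometrically.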

[4] = Solubility in 10% DMA (expressed as mean of 3 determinations); format: physicochemical; settings: read-out: S; procedure, shortened: as §1
[5] = Solubility in 10% DMSO(expressed as mean of 3 determinations); format: physicochemical; settings: read-out: S; procedure, shortened: as §1
[6] = Inhibitory concentration that inhibits 50% of the growth of Namalwa MDR Burkitts lymphoma MDR cell carcinoma cell line after 72 hr of drug exposure.; format: functional, cell-based; settings: Homo sapiens
[7] = Solubility in 10% DMA(expressed as mean of 3 determinations); format: physicochemical; settings: read-out: S; procedure, shortened: as §1
MCF7 [8] = experiment: Inhibitory concentration that inhibits 50% of the growth of MCF-7 human breast cell carcinoma cell line after 72 hr of drug exposure. (Table 3); format: functional, cell-based; settings: MCF7, 72 h
NCI/ADR-RES = experiment: Inhibitory concentration that inhibits 50% of the growth of NCI ADR RES human […] cell carcinoma cell line after 72 h of drug exposure.; format: functional, cell-based
[9] = Inhibitory concentration that inhibits 50% of the growth of Namalwa Burkitts lymphoma cell carcinoma cell line after 72 hr of drug exposure.; format: functional, cell-based; settings: Homo sapiens
MDR = experiment: Inhibitory concentration that inhibits 50% of the growth of LGM MDR human breast cell carcinoma cell line after 72 hr of drug exposure.; format: functional, cell-based
Breast carcinoma cell = experiment: Inhibitory concentration that inhibits 50% of the growth of LCC6/P9 human breast cell carcinoma cell line after 72 hr of drug exposure.; format: functional, cell-based
MCF7 [10] = experiment: In vitro inhibitory concentration that inhibits 50% of the growth of MCF-7 human breast cell carcinoma cell line after 72 hr of drug exposure. (IC50 based on 2 separate determinations); format: functional; settings: MCF7, 72 h
A549 [11] = experiment: In vitro inhibitory concentration that inhibits 50% of the growth of A549 non small cell lung carcinoma cell line after 72 hr of drug exposure. (IC50 based on 2 separate determinations); format: functional; settings: Homo sapiens, A549, 72 h
[12] = Solubility in 10% DMSO (expressed as mean of 3 determinations); format: physicochemical; settings: read-out: S; procedure, shortened: as §1

| SMILES | IC50 (MCF7 [1]) | IC50 (A549 [2]) | solubility [3] | solubility [4] | solubility [5] | IC50 [6] | solubility [7] | IC50 (MCF7 [8]) | IC50 (NCI/ADR-RES) | IC50 [9] | IC50 (MDR) | IC50 (Breast carcinoma cell) | IC50 (MCF7 [10]) | IC50 (A549 [11]) | solubility [12] |
| --- | --- | --- | --- | --- | --- | --- | --- | --- | --- | --- | --- | --- | --- | --- | --- |
| COc1ccc(OC)c(C(=O)O[C@H]2C3[C@](C)(C(=O)[C@H](O)C4=C(C)[C@@H](OC(=O)[C@H](O)[C@H](C=C(C)C)NC(=O)OC(C)(C)C)C[C@]2(O)C4(C)C)C(OC(=O)CCSSC)C[C@H]2OC[C@@]32OC(C)=O)c1 (stereo partly specified) | 0.07 nM | 0.13 nM | 2 µg/mL (≈ 2.04 µM) | 10 µg/mL (≈ 10.2 µM) | 4 µg/mL (≈ 4.08 µM) | – | – | – | – | – | – | – | – | – | – |
| COc1ccc(OC)c(C(=O)O[C@H]2C3[C@](C)(C(=O)[C@H](OC(=O)CCSSC)C4=C(C)[C@@H](OC(=O)[C@H](O)[C@H](C=C(C)C)NC(=O)OC(C)(C)C)C[C@]2(O)C4(C)C)C(O)C[C@H]2OC[C@@]32OC(C)=O)c1 (stereo partly specified) | 0.05 nM | 0.09 nM | 10 µg/mL (≈ 10.2 µM) | – | 14 µg/mL (≈ 14.3 µM) | 0.65 nM | 8 µg/mL (≈ 8.16 µM) | 0.4 nM | 15 nM | 0.53 nM | 4 nM | 1 nM | – | – | – |
| CSSCCC(=O)O[C@H]1C(=O)[C@]2(C)C(O)C[C@H]3OC[C@@]3(OC(C)=O)C2[C@H](OC(=O)c2ccccc2)[C@]2(O)C[C@H](OC(=O)[C@H](O)[C@H](C=C(C)C)NC(=O)OC(C)(C)C)C(C)=C1C2(C)C (stereo partly specified) | 1 nM | 0.8 nM | – | – | – | – | – | – | – | – | – | – | – | – | – |
| COc1ccc(OC)c(C(=O)O[C@H]2C3[C@](C)(C(=O)[C@H](OC(=O)CCOCCOCCOCCOCCSSC)C4=C(C)[C@@H](OC(=O)[C@H](O)[C@H](C=C(C)C)NC(=O)OC(C)(C)C)C[C@]2(O)C4(C)C)C(O)C[C@H]2OC[C@@]32OC(C)=O)c1 (stereo partly specified) | 0.06 nM | 0.29 nM | 55 µg/mL (≈ 47.6 µM) | – | 82 µg/mL (≈ 70.9 µM) | 0.9 nM | 79 µg/mL (≈ 68.3 µM) | 0.5 nM | 19 nM | 0.45 nM | 18 nM | 1.6 nM | – | – | – |
| CSSCCN1CCN(C(=O)O[C@H]2C(=O)[C@]3(C)C(O)C[C@H]4OC[C@@]4(OC(C)=O)C3[C@H](OC(=O)c3ccccc3)[C@]3(O)C[C@H](OC(=O)[C@H](O)[C@H](C=C(C)C)NC(=O)OC(C)(C)C)C(C)=C2C3(C)C)CC1 (stereo partly specified) | 1 nM | 1.1 nM | – | – | – | – | – | – | – | – | – | – | – | – | – |
| COc1ccc(OC)c(C(=O)O[C@H]2C3[C@](C)(C(=O)[C@H](OC(=O)CCOCCOCCOCCOCCOCCOCCOCCOCCOCCOCCSSC)C4=C(C)[C@@H](OC(=O)[C@H](O)[C@H](C=C(C)C)NC(=O)OC(C)(C)C)C[C@]2(O)C4(C)C)C(O)C[C@H]2OC[C@@]32OC(C)=O)c1 (stereo partly specified) | – | – | 127 µg/mL (≈ 89.4 µM) | 97 µg/mL (≈ 68.3 µM) | 110 µg/mL (≈ 77.4 µM) | – | – | – | – | – | – | – | 0.58 nM | 1.1 nM | – |
| COc1ccc(OC)c(C(=O)O[C@H]2C3[C@](C)(C(=O)[C@H](OC(=O)N4CCN(CCSSC)CC4)C4=C(C)[C@@H](OC(=O)[C@H](O)[C@H](C=C(C)C)NC(=O)OC(C)(C)C)C[C@]2(O)C4(C)C)C(O)C[C@H]2OC[C@@]32OC(C)=O)c1 (stereo partly specified) | 0.039 nM | 0.3 nM | 32 µg/mL (≈ 30.1 µM) | 26 µg/mL (≈ 24.4 µM) | 26 µg/mL (≈ 24.4 µM) | – | – | – | – | – | – | – | – | – | – |
| COc1ccc(OC)c(C(=O)O[C@H]2C3[C@](C)(C(=O)[C@H](O)C4=C(C)[C@@H](OC(=O)[C@H](O)[C@H](C=C(C)C)NC(=O)OC(C)(C)C)C[C@]2(O)C4(C)C)C(OC(=O)CCOCCOCCOCCOCCSSC)C[C@H]2OC[C@@]32OC(C)=O)c1 (stereo partly specified) | – | – | 13 µg/mL (≈ 11.2 µM) | 11 µg/mL (≈ 9.51 µM) | – | – | – | – | – | – | – | – | 0.32 nM | 1 nM | 17 µg/mL (≈ 14.7 µM) |
